Experimental data published in publication PMC5543507 (Cancer Science, 2017).
“And” between values parts separate entries of the source, which are not always exact repeats. Equal entries are not always repeated. Marks after values point to notes of the source that are not given here.

Experiments:
GLI1 expression [1] = details: advanced solid tumors; 80–640 mg; cited from earlier work
[2] = system: select advanced hematologic malignancies; test: Preliminary clinical activity by disease-specific response criteria; assay type: in vivo, Japanese patients
How it was run: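 Patients aged ≥20 years had refractory, resistant or intolerant MDS, MF, CMML, CML or AML. They took oral test compound once daily at 25, 50 or 100 mg in 28-day cycles, after a lead-in dose on Day −5. Response was judged by disease-specific criteria and summarised with descriptive statistics.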

[3] = Plasma pharmacokinetics after single and multiple oral doses; assay type: in vivo, Japanese patients; details: for half-life / AUC(0-inf) / Tmax / Vd/F: human, plasma; for C trough: multiple dose, Cycle 1/Day 21; for C trough / CL/F: geometric mean (geometric %CV); for CL/F: single dose
How it was run: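 Dosing was oral, once daily, at 25, 50 or 100 mg (3 + 3 design), with a single lead-in dose on Day −5. Serial blood was drawn on Day −5 and on Cycle 1 Days 1, 8, 15 and 21, then on Day 1 of later cycles. Plasma drug was assayed by a validated method (LLOQ 3.00 ng/mL). Cmax, Tmax and AUC came from noncompartmental analysis.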

[4] = system: leukemic stem cell (LSC) burden in xenograft models; details: cited from earlier work
[5] = system: Japanese patients with select advanced hematologic malignancies; test: Safety: adverse events and dose-limiting toxicities, phase I trial of glasdegib; assay type: in vivo
How it was run: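 Once-daily oral dosing at 25, 50 or 100 mg followed a 3 + 3 design. AEs, serious AEs and laboratory tests were monitored until 28 days after the last dose or until drug-related toxicities resolved, graded by NCI CTCAE v4.0. DLT window: Day −5 to Cycle 1 Day 28. DLTs: grade ≥3 nonhematologic toxicity; myelosuppression lasting ≥42 days; grade ≥3 QTc prolongation (≥501 ms).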

solid tumors = details: glasdegib monotherapy; cited from earlier work
hematologic malignancies = details: cited from earlier work
GLI1 expression [6] = test: GLI1 expression in normal skin biopsies; assay type: in vivo, Japanese patients; details: for Downregulation of GLI1 expression from skin biopsies: steady state (Cycle 1 Day 21 vs screening)
How it was run: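 Adults with advanced hematologic malignancies received once-daily oral test compound at 25, 50 or 100 mg in 28-day cycles, after a single lead-in dose on Day −5. Normal skin biopsies were taken at screening and on Cycle 1 Day 21. Expression of Hh pathway-regulated genes was measured relative to baseline, matched to PK sampling where possible, and summarised graphically and descriptively.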

SMO = details: preclinical studies; cited from earlier work
[7] = system: patients with select advanced myeloid malignancies and solid tumors; details: phase I dose-escalation study, United States and Italy; cited from earlier work
[8] = 5–600 mg dose range; cited from earlier work

## CN1CC[C@@H](NC(=O)Nc2ccc(C#N)cc2)C[C@@H]1c1nc2ccccc2[nH]1 [glasdegib]
GLI1 expression [1]
  Downregulation of GLI1 expression in surrogate tissue: > 80%
[2]; 25 mg
  AML patients achieving stable disease: 1 patients
  MDS patients achieving stable disease: 1
[2]; 50 mg
  AML patients achieving stable disease: 1 patients
[2]; 100 mg
  MDS patients achieving stable disease: 1
[2]; 100-mg group
  AML patients achieving stable disease: 2 patients
[2]; 100-mg group, 8% of 13
  AML patients with morphological complete remission as best response: 1 patient
[2]; all dose groups, 31%
  AML patients achieving stable disease: Four
[3]; 25–100 mg
  Dose proportionality of maximum plasma concentration and exposure: broadly dose‐proportional
[3]; oral
  half-life: 20.7 ± 7.7 h
[3]; po, 25 mg
  AUC(0-inf): 3350 ng·h/mL
  Tmax: 2 h
  Vd/F: 165 L
  half-life: 15.3 h
[3]; po, 50 mg
  AUC(0-inf): 9590 ng·h/mL
  Tmax: 4 h
  Vd/F: 225 L
  half-life: 30.3 h
[3]; po, 100 mg
  AUC(0-inf): 13100 ng·h/mL
  Tmax: 2 h
  Vd/F: 184 L
  half-life: 17.1 h
[3]; 50 mg q.d.
  C trough: 240 (37) ng/mL
[3]; 100 mg q.d.
  C trough: 343 (35) ng/mL
[3]; 25 mg oral
  CL/F: 7.47 (68) L/h
[3]; 50 mg oral
  CL/F: 5.22 (64) L/h
[3]; 100 mg oral
  CL/F: 7.63 (20) L/h
[4]; preclinical studies
  Antitumor activity in vivo: significant antitumor activity
[4]; xenograft models
  Leukemic stem cell (LSC) burden: significant reduction
[5]; 50 mg group
  Permanent discontinuation of treatment due to AE: 3 patients
[5]; 100 mg group
  Permanent discontinuation of treatment due to AE: 1 patient
[5]; 9 of 13 patients with treatment-related AE
  Severity of treatment-emergent, treatment-related AE: 1–3 grade
[5]; 13 patients, 8%
  Leukopenia, grade 4 treatment-emergent AE: 1 n
  Neutropenia, grade 4 treatment-emergent AE: 1 n
  Reduced platelet count, grade 4 treatment-emergent AE: 1 n
  Thrombocytopenia, grade 4 treatment-emergent AE: 1 n
[5]; 13 patients, 15%
  Anemia, grade 3 treatment-emergent all-causality AE: 2 n
  Hypokalemia, grade 3 treatment-emergent all-causality AE: 2 n
  Thrombocytopenia, grade 3 treatment-emergent all-causality AE: 2 n
[5]; 13 patients, 23%, grade 1 muscle cramp, grade 1 dysgeusia, grade 1–3 pyrexia
  Treatment temporarily discontinued or dose reduced due to a treatment-related AE: 3 patients
[5]; 13 patients, 25, 50 and 100 mg q.d., Day −5 to Day 28 of Cycle 1
  First-cycle dose-limiting toxicities (DLT): No DLT were observed
[5]; 50-mg group
  Temporary discontinuations for an all-cause AE: 1 patient
[5]; 100-mg group, 23%
  Temporary discontinuations for an all-cause AE: 3 patients
[5]; N = 13
  Grade 4 or 5 treatment-related adverse events: No grade 4 or 5 treatment‐related adverse events were reported in this study.
  Pyrexia, grade 3 treatment-related: a One patient experienced grade 3 treatment‐related pyrexia.
[5]; N = 13, 25, 50 and 100 mg q.d. oral pooled
  Any adverse event, treatment-emergent all-causality, all grades: 13 (100.0) n (%)
[5]; N = 13, all doses pooled
  Alopecia, all-causality, all grades: 4 (30.8) n (%)
  Alopecia, all-causality, ≥Grade 3: 0 n (%)
  Alopecia, treatment-related, Grade 3: 0 n (%)
  Alopecia, treatment-related, all grades: 4 (30.8) n (%)
  Any adverse event, treatment-emergent all-causality, ≥Grade 3: 7 (53.8) n (%)
  Any adverse event, treatment-emergent treatment-related, all grades: 9 n (%) and 9 (69.2) n (%)
  Any adverse event, treatment-related, Grade 3: 1 (7.7) ^a n (%)
  Blood creatinine phosphokinase increased, all-causality, all grades: 3 (23.1) n (%)
  Blood creatinine phosphokinase increased, all-causality, ≥Grade 3: 0 n (%)
  Blood creatinine phosphokinase increased, treatment-related, Grade 3: 0 n (%)
  Blood creatinine phosphokinase increased, treatment-related, all grades: 3 (23.1) n (%)
  Constipation, all-causality, all grades: 6 (46.2) n (%)
  Constipation, all-causality, ≥Grade 3: 0 n (%)
  Constipation, treatment-related, Grade 3: 0 n (%)
  Constipation, treatment-related, all grades: 3 (23.1) n (%)
  Decreased appetite, all-causality, all grades: 6 (46.2) n (%)
  Decreased appetite, all-causality, ≥Grade 3: 0 n (%)
  Decreased appetite, treatment-related, Grade 3: 0 n (%)
  Decreased appetite, treatment-related, all grades: 4 (30.8) n (%)
  Diarrhea, all-causality, all grades: 3 (23.1) n (%)
  Diarrhea, all-causality, ≥Grade 3: 0 n (%)
  Diarrhea, treatment-related, Grade 3: 0 n (%)
  Diarrhea, treatment-related, all grades: 3 (23.1) n (%)
  Dysgeusia, all-causality, all grades: 9 (69.2) n (%)
  Dysgeusia, all-causality, ≥Grade 3: 0 n (%)
  Dysgeusia, treatment-related, Grade 3: 0 n (%)
  Dysgeusia, treatment-related, all grades: 9 (69.2) n (%)
  Fatigue, all-causality, all grades: 3 (23.1) n (%)
  Fatigue, all-causality, ≥Grade 3: 0 n (%)
  Hypokalemia, all-causality, all grades: 3 (23.1) n (%)
  Hypokalemia, all-causality, ≥Grade 3: 2 (15.4) n (%)
  Muscle spasms, all-causality, all grades: 6 (46.2) n (%)
  Muscle spasms, all-causality, ≥Grade 3: 0 n (%)
  Muscle spasms, treatment-related, Grade 3: 0 n (%)
  Muscle spasms, treatment-related, all grades: 5 (38.5) n (%)
  Pyrexia, all-causality, all grades: 6 (46.2) n (%)
  Pyrexia, all-causality, ≥Grade 3: 1 (7.7) n (%)
  Thrombocytopenia, all-causality, all grades: 3 (23.1) n (%)
  Thrombocytopenia, all-causality, ≥Grade 3: 3 (23.1) n (%)
  Weight decreased, all-causality, all grades: 3 (23.1) n (%)
  Weight decreased, all-causality, ≥Grade 3: 0 n (%)
[5]; dose levels tested (25–100 mg)
  Overall safety and tolerability: safe and well tolerated
[5]; doses up to 100 mg q.d.
  Maximum tolerated dose: not reached
Solid tumors
  Patients with prolonged (≥6 months) stabilization of disease: 13%
  Patients with stable disease: 35%
Hematologic malignancies; European and American patients with hematologic malignancies
  Patients with some suggestion of clinical activity: 23 of 47
Hematologic malignancies; phase I dose-escalation study, United States and Italy
  Patients with preliminary clinical activity: approximately half
GLI1 expression [6]; 50 mg group
  Downregulation of GLI1 expression from skin biopsies: > 80%
GLI1 expression [6]; 100 mg group
  Downregulation of GLI1 expression from skin biopsies: > 80%
GLI1 expression [6]; steady state, 25-mg group
  Marked downregulation of GLI1 expression from skin biopsies: not observed
SMO
  Inhibition of SMO in vitro: inhibited SMO in vitro
[7]
  Tolerability: well tolerated
[8]
  Dose proportionality of pharmacokinetics: dose‐proportional
